From ChEMBL document CHEMBL1139060, “4-[6-(2-Aminoethyl)naphthalen-2-yl]benzonitriles are potent histamine H3 receptor antagonists with high CNS penetration” (Bioorg Med Chem Lett, 2007) come the findings set out here.

The Ki is a measure of affinity in units of concentration, obtained from inhibition or displacement. Lower therefore signals a stronger hold on the target. As a reminder, the half-life is the time needed for the level to fall by half in the phase considered. Low values mean rapid decline, high ones slow decline. Usually AUC(0-inf) stands for the area under the concentration-time curve extrapolated to infinity. Low readings indicate low exposure, high ones high exposure. In general, Cmax refers to the maximum level reached in the sampled fluid or tissue. In general, bioavailability refers to the share of a dose that reaches the circulation, judged against a reference dose that is usually intravenous. A higher bioavailability goes with much systemic uptake. Broadly, the Kp is the ratio of the level in a tissue or fluid to that in plasma or blood.

The target in data set [1] is Histamine H3 receptor (Homo sapiens, UniProt Q9Y5N1). The data set can be described thus: Displacement of [3H]N-alpha-methylhistamine from human cloned histamine H3 receptor expressed in C6 cells. Type of data set: cell-based. The gist of the method:
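Radioligand displacement with [3H]N-α-methylhistamine on membranes from C6 cells carrying cloned human H3R. Ki derived from pKi.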
A general note: In a radioligand displacement assay an active substance lowers the binding of a labelled ligand.

For data set [2], the target named is Histamine H3 receptor (Rattus norvegicus, UniProt Q9QYN8). The data set can be described thus: Displacement of [3H]N-alpha-methylhistamine from histamine H3 receptor in rat cortical membranes. Format: cell membranes, Membrane. In outline:
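Competitive binding on rat cerebral cortex membranes, displacing the radioligand [3H]N-α-methylhistamine. Ki obtained from pKi. At least 3 independent pKi determinations per compound.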

Data set [3] can be described thus: Half life in rat at 1 mg/kg, iv. Format: ADME, organism-based. Also on record: dose 1 mg/kg, route intravenous. The note with it: in vivo.
A short description of data set [4]: Volume of distribution in rat at terminal phase at 1 mg/kg, iv. The conditions noted are these: in vivo, read-out: Vbeta. More on the design: dose 1 mg/kg, route intravenous. Type of data set: ADME, organism-based.
Data set [5] is described as follows: AUC (0 to infinity) in rat at 1 mg/kg, iv. Format: ADME, organism-based. More on the design: time infinity, dose 1 mg/kg, route intravenous. The note with it: plasma.
The nature of data set [6]: Cmax in rat at 1 mg/kg, po. Format: ADME, organism-based. More on the design: dose 1 mg/kg, route oral. The conditions noted are these: in vivo.
Data set [7] can be described thus: Half life in rat at 1 mg/kg, po. The note with it: in vivo. Format: ADME, organism-based. More on the design: dose 1 mg/kg, route oral.
Data set [8] is described as follows: AUC (0 to infinity) in rat at 1 mg/kg, po. The conditions noted are these: plasma. Also on record: time infinity, dose 1 mg/kg, route oral. Type of data set: ADME, organism-based.
Data set [9] can be described thus: Oral bioavailability in rat at 1 mg/kg. Format: ADME, organism-based. The note with it: in vivo.
Data set [10] can be described thus: Ratio of drug level in brain to plasma in rat at 5 mg/kg, iv. Format: ADME, organism-based. Also on record: dose 5 mg/kg, route intravenous. The gist of the method: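 Rats given 5 mg/kg intravenously; brain and plasma drug concentrations measured one hour after dosing and expressed as a brain-to-plasma ratio.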

Chain of Histamine H3 receptor (Rattus norvegicus, UniProt Q9QYN8) (Q9QYN8 whole entry): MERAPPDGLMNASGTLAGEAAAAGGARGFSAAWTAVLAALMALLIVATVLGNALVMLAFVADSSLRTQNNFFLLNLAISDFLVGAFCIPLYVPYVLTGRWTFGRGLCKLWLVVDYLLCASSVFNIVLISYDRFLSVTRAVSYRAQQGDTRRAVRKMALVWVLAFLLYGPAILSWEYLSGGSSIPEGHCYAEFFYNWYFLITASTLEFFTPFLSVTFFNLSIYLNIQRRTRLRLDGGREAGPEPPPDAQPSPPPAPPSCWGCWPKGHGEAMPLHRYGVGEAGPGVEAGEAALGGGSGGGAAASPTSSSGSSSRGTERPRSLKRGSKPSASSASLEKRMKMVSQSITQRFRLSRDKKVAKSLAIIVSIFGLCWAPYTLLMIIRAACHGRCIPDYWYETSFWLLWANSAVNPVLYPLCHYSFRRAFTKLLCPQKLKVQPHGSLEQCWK
Chain of Histamine H3 receptor (Homo sapiens, UniProt Q9Y5N1) (Q9Y5N1 whole entry): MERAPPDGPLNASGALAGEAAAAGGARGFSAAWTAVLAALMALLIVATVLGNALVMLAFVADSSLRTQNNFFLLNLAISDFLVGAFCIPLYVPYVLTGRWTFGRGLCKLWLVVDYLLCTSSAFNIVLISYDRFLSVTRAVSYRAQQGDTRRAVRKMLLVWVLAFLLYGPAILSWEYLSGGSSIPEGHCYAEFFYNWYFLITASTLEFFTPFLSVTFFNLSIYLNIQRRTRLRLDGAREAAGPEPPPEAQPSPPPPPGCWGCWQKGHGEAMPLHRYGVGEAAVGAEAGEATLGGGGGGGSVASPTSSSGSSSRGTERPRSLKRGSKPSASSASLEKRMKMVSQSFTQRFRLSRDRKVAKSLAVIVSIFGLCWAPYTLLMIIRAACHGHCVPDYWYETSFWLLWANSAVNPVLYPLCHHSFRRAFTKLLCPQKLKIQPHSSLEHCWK

Regarding `C[C@@H]1CCCCN1CCc1ccc2cc(-c3ccc(C#N)cc3)ccc2c1`, the inhibition constant (Ki) at Histamine H3 receptor [1] came to 8.71 nM; on Histamine H3 receptor [2], 141 nM.
The corresponding values for `CN(C)CCc1ccc2cc(-c3ccc(C#N)cc3)ccc2c1` are 2.65 nM and 45.3 nM.
The corresponding values for `CCN(CC)CCc1ccc2cc(-c3ccc(C#N)cc3)ccc2c1` are 0.84 nM and 12.5 nM.
Regarding `N#Cc1ccc(-c2ccc3cc(CCN4CC=CC4)ccc3c2)cc1`, the Ki is 3.31 nM on Histamine H3 receptor [1] and 66.1 nM at Histamine H3 receptor [2].
The corresponding values for `CC[C@@H]1CCCN1CCc1ccc2cc(-c3ccc(C#N)cc3)ccc2c1` are 8.61 nM and 33.7 nM.
Turning to `CN(CCO)CCc1ccc2cc(-c3ccc(C#N)cc3)ccc2c1`, the Ki on Histamine H3 receptor [1] amounted to 10.5 nM; on Histamine H3 receptor [2], 457 nM.
The corresponding values for `C[C@H]1CCCN1CCc1ccc2cc(-c3ccc(C#N)cc3)ccc2c1` are 0.12 nM and 3.47 nM.
The corresponding values for `N#Cc1ccc(-c2ccc3cc(CCN4CCCC4)ccc3c2)cc1` are 0.49 nM and 6.42 nM.
The like results for `C[C@@H]1CCCN1CCCOc1ccc(-c2ccc(C#N)cc2)cc1` were, in that order, 0.22 nM and 1.96 nM.
With `C[C@@H]1CCCN1CCc1ccc2cc(-c3ccc(C#N)cc3)ccc2c1`, the Ki came to 0.24 nM at Histamine H3 receptor [1] and 2.48 nM at Histamine H3 receptor [2]. In addition, the half-life in data set [3] is 6.9 h; in data set [7] it was 6.5 h. In addition, the Vd in [4] is 6 L/kg. In addition, the AUC(0-inf) in [5] was 1640 ng·h/mL; in [8] it was 890 ng·h/mL. This molecule also returned a Cmax in [6] of 48 ng/mL. This molecule also displayed a bioavailability in [9] of 55%. Also, in data set [10], the Kp was 72.
Consider `CC(C)C1CCCN1CCc1ccc2cc(-c3ccc(C#N)cc3)ccc2c1` (stereo unspecified), for which the Ki is 27.3 nM on Histamine H3 receptor [1] and 233 nM on Histamine H3 receptor [2].
The corresponding values for `CC(C)CC1CCCN1CCc1ccc2cc(-c3ccc(C#N)cc3)ccc2c1` (stereo unspecified) are 273 nM and 465 nM.
On to `N#Cc1ccc(-c2ccc3cc(CCN4CCC[C@H]4CF)ccc3c2)cc1`, for which the Ki at Histamine H3 receptor [1] came out at 0.81 nM; on Histamine H3 receptor [2] it was 9.77 nM.
Turning to `C[C@@H]1CCCN1CCc1cc2cc(-c3ccc(C#N)cc3)ccc2o1`, the half-life was 5.3 h in data set [3] and 5.2 h in data set [7]. Besides, the Vd in data set [4] worked out at 12 L/kg. In addition, the figures for the AUC(0-inf) in data set [5] and in data set [8] were 673 ng·h/mL and 349 ng·h/mL, respectively. In addition, the peak level in [6] (Cmax) was 29 ng/mL.
For the molecule `N#Cc1ccc(-c2ccc3cc(CCN4CCC[C@@H]4CO)ccc3c2)cc1`, the Ki on Histamine H3 receptor [1] turned out to be 2.89 nM; on Histamine H3 receptor [2], 42.8 nM.
The like results for `N#Cc1ccc(-c2ccc3cc(CCN4CCC[C@H]4CO)ccc3c2)cc1` were, in that order, 0.44 nM and 11 nM.
On to `CN(C)[C@@H]1CCN(CCc2ccc3cc(-c4ccc(C#N)cc4)ccc3c2)C1`, for which the Ki came to 20.1 nM at Histamine H3 receptor [1] and 100 nM on Histamine H3 receptor [2].
The like results for `N#Cc1ccc(-c2ccc3cc(CCN4CC[C@@H](O)C4)ccc3c2)cc1` were, in that order, 1.56 nM and 30.9 nM.
The corresponding values for `CN(CCc1ccc2cc(-c3ccc(C#N)cc3)ccc2c1)C(C)(C)C` are 1.09 nM and 27.9 nM.
The corresponding values for `CCN(CCc1ccc2cc(-c3ccc(C#N)cc3)ccc2c1)C(C)C` are 4.62 nM and 30.3 nM.
With `CC1CCCN1CCc1ccc2cc(-c3ccc(C#N)cc3)ccc2c1` (stereo unspecified), the Ki at Histamine H3 receptor [1] was determined as 0.18 nM; at Histamine H3 receptor [2] it was 1.24 nM.
The like results for `CCCN(C)CCc1ccc2cc(-c3ccc(C#N)cc3)ccc2c1` were, in that order, 2.09 nM and 25.7 nM.
